From ChEMBL document CHEMBL1155178, “Reactivity of isothiazolones and isothiazolone-1-oxides in the inhibition of the PCAF histone acetyltransferase” (Eur J Med Chem, 2009)

How the values were obtained:
HepG2 = experiment: Growth inhibition of human HepG2 cells after 48 hrs by crystal violet assay; format: functional, cell-based; details: HepG2, 48 h
How it was run: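 HEP G2 liver cancer cells grown in DMEM with 10% heat-inactivated FBS, penicillin and streptomycin at 37 °C, 5% CO2. Seeded at 5000 cells/well, grown 24 h, then exposed to inhibitors for 48 h. Fixed and stained with 1% crystal violet in 70% ethanol for 30 min, water-washed, solubilized in 1% SDS, read at 550 nm. Cell-free blank subtracted; untreated growth set to 100%. Each concentration tested 8-fold.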

[1] = Octanol-water partition coefficient, log P by HPLC analysis; format: physicochemical
How it was run: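 log P determined from the analyte's peak area in each of the two layers.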

[2] = target: Histone acetyltransferase KAT2B (Homo sapiens, UniProt Q92831); experiment: Inhibition of human recombinant histone acetyltransferase PCAF assessed as CoA-SH activity preincubated for 15 mins by CPM fluorescent assay
Chain of Histone acetyltransferase KAT2B (Q92831 whole entry): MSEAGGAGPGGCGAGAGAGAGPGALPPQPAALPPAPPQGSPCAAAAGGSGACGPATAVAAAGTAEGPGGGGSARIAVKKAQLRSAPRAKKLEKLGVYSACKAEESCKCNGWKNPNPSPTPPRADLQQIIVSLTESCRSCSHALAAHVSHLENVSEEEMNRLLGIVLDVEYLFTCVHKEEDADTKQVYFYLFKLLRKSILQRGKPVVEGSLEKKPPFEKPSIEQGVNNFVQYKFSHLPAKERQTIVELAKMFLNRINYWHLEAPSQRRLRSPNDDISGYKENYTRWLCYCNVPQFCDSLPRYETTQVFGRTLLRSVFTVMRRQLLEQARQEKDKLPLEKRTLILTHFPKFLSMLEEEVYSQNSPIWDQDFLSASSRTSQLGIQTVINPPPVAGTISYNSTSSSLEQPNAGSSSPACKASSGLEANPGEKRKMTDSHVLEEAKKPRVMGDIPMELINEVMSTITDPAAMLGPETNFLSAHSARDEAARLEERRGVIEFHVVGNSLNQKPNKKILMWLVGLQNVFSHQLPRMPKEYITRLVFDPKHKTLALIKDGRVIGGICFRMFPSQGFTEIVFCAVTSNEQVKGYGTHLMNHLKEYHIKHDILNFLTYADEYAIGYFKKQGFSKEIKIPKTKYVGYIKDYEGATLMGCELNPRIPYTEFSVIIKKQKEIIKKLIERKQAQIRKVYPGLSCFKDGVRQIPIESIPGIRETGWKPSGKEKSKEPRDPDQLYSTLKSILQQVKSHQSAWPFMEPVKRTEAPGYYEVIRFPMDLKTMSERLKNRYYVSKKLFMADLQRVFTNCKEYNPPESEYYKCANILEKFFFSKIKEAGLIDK

Structure (SMILES) | IC50 (HepG2) [µM] | logP [1] | IC50 [2] [µM]
CCn1sc(Cl)cc1=O | 12 | – | –
CCCCCCCCCCCCSc1cc(=O)n(C(C)(C)C)[s+]1[O-] (stereo unspecified) | > 50 | – | > 10
CCn1c(=O)cc(Cl)[s+]1[O-] (stereo unspecified) | > 100 | – | > 10
CC(C)(C)n1c(=O)cc(Cl)[s+]1[O-] (stereo unspecified) | 27 | – | > 10
CCCCCCCCCCCCSc1cc(=O)n(CCC(=O)OC)[s+]1[O-] (stereo unspecified) | > 100 | – | > 10
CCn1c(=O)c(Cl)c(Cl)[s+]1[O-] (stereo unspecified) | > 100 | – | > 10
CCn1c(=O)c(C)c(Cl)[s+]1[O-] (stereo unspecified) | > 100 | – | > 10

Now from value to compound:

IC50 (HepG2) [µM] | logP [1] | IC50 [2] [µM] | Structure (SMILES)
24 | 0.69 | – | COC(=O)CCn1sc(Cl)cc1=O
> 100 | 0.08 | – | COC(=O)CCn1c(=O)cc(Cl)[s+]1[O-] (stereo unspecified)
9.1 | – | > 10 | CCn1sc(Cl)c(C)c1=O
12 | – | 2.4 | CCn1sc(Cl)c(Cl)c1=O
> 100 | – | > 10 | COC(=O)CCn1c(=O)c(C)c(Cl)[s+]1[O-] (stereo unspecified)
8.6 | – | > 10 | COC(=O)CCn1sc(Cl)c(C)c1=O
16 | – | 2.6 | COC(=O)CCn1sc(Cl)c(Cl)c1=O
> 100 | – | > 10 | COC(=O)CCn1c(=O)c(Cl)c(Cl)[s+]1[O-] (stereo unspecified)
> 100 | – | > 10 | CCCCCCCCCCCCSc1c(Cl)c(=O)n(CCC(=O)OC)[s+]1[O-] (stereo unspecified)
